Where a name gives a salt, the structure may show the parent alone.
How the values were obtained:
human 5-HT2A receptors = human 5-HT2A receptors (Homo sapiens, UniProt P28223); experiment: Saturation isotherm radioligand binding, 5-HT2A receptor; details: membranes, geometric mean ± SD, n = 3
In short: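 HEK293 membranes (5-HT2AR alone or with 5-HT1AR) were prepared by EDTA detachment, hypotonic lysis and 35,000g centrifugation. Saturation binding used [3H]MSP (0.3–10 nM) in 50 mM Tris, pH 7.4, for 1.5 h at 25 °C, with excess mianserin defining nonspecific binding. Samples were filtered on PEI-treated GF/C filters and counted by scintillation, with protein measured by BCA. Triplicate points; Kd and Bmax were fitted from isotherms, geometric mean of three experiments.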

human 5-HT1A receptors = target: T1, human 5-HT1A receptors (Homo sapiens, UniProt P08908); experiment: Saturation isotherm radioligand binding, 5-HT1A receptor; details: membranes, geometric mean ± SD, n = 3
T1 sequence (P08908 1-422): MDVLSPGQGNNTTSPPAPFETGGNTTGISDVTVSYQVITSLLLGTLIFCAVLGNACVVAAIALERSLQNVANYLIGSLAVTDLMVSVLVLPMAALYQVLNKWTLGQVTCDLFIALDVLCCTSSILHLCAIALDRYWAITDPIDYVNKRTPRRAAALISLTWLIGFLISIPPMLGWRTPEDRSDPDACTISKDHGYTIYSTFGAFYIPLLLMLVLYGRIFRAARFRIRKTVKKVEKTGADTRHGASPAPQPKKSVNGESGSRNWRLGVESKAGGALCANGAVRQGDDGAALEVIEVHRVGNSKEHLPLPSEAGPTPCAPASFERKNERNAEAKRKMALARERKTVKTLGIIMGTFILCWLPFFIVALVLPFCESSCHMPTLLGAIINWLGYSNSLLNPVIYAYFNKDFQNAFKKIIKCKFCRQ
In short: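 HEK293 membranes (5-HT1AR alone or with 5-HT2AR) were prepared by EDTA detachment, hypotonic lysis (5 mM Tris/MgCl2, pH 7.4) and 35,000g spins. They were incubated with [3H]MPPF in 50 mM Tris, pH 7.4, at 25 °C for 1.5 h, with excess NAN-190 defining nonspecific binding. Bound ligand was collected on PEI-treated GF/C filters and counted. Triplicate points; Kd and Bmax came from saturation isotherms, three experiments.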

5-HT1AR = target: T2, 5-HT1AR (Homo sapiens, UniProt P08908); experiment: ERK1/2 activation; assay type: cell-based
T2 sequence (P08908 1-422): T1 sequence (P08908 1-422)
In short: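 HEK293 cells stably expressing human 5-HT1AR (clonal, selected with G418 or hygromycin) were kept in 100 μg/ml selection antibiotic and then serum-starved in serum-free DMEM for at least 24 h. Agonist (10−10–10−4 M) was applied for 5 min; selected concentrations ran 5 min–1 h. Lysates (equal protein) were resolved by 10% SDS-PAGE. Parallel blots were probed for phospho-ERK1/2 and total ERK1/2, read by ECL densitometry with background subtracted. Serum was the positive control.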

5-HT2AR = 5-HT2AR (Homo sapiens, UniProt P28223); experiment: ERK1/2 activation; assay type: cell-based
Chain of 5-HT2AR (P28223 whole entry): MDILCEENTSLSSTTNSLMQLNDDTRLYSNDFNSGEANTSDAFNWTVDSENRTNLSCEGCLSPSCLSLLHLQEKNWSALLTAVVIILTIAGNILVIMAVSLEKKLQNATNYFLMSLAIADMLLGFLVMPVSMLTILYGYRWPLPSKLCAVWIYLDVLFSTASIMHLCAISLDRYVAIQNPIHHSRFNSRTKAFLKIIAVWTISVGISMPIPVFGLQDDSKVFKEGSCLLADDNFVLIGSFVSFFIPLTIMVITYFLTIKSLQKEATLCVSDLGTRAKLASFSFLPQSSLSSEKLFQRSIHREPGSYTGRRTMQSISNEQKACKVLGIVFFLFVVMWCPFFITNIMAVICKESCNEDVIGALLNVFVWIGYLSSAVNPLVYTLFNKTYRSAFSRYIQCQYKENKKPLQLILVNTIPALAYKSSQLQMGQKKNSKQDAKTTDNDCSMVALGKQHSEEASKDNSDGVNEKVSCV

[1] = target: 5-HT1A and 5-HT2A receptors (Homo sapiens, UniProt P28223); assay type: cell-based; details: 50 nM, 2 hours exposure before TCB-2 alone or TCB-2 and Xaliproden HCl
Chain of 5-HT1A and 5-HT2A receptors (P28223 whole entry): as above

[2] = HEK293 cell line 5-HT1A+2AR co-expressing

Chain of human 5-HT2A receptors (P28223 whole entry): as above

Work on `CN1CN(c2ccccc2)C2(CCN(CCCC(=O)c3ccc(F)cc3)CC2)C1=O` [[3H] MSP, [^3H]methylspiperone] yielded a Bmax (human 5-HT2A receptors; [2]) of 7.00 ± 1.05 pmol/mg, a Kd (human 5-HT2A receptors; [2]) of 0.725 ± 0.199 nM and a Bmax (human 5-HT2A receptors; HEK293 cell line 5-HT2AR only) of 4.17 ± 2.28 pmol/mg. For the same compound, the Kd (human 5-HT2A receptors; HEK293 cell line 5-HT2AR only) was 0.246 ± 0.042 nM.

In the case of `COc1ccccc1N1CCN(CCN(C(=O)c2ccc(F)cc2)c2ccccn2)CC1` [[3H] MPPF, 4-(2′-Methoxy)-phenyl-1-[2′-(N-2″-pyridinyl)-p-fluorobenzamido]ethyl-piperazine], the Bmax (human 5-HT1A receptors; [2]) is reported as 8.37 ± 4.14 pmol/mg, the Kd (human 5-HT1A receptors; [2]) is reported as 0.167 ± 0.013 nM and the Bmax (human 5-HT1A receptors; HEK293 cell line 5-HT1AR only) is reported as 3.07 ± 1.67 pmol/mg. The Kd (human 5-HT1A receptors; HEK293 cell line 5-HT1AR only) was 0.267 ± 0.036 nM.

`FC(F)(F)c1cccc(C2=CCN(CCc3ccc4ccccc4c3)CC2)c1` [Xaliproden HCl, Xaliproden hydrochloride] was tested, and the “Time-course pattern of ERK1/2 activation” value (5-HT1AR; 5-HT1AR agonist, HEK293 cells) was “transient activation” and the “Minimal concentration required to obtain observed ERK activation” value (5-HT1AR; 5-HT1AR cells, dose-response, 5 min) was 100 nM.

In the case of `CC(N)Cc1c[nH]c2ccc(O)cc12` (stereo not drawn) [α-methyl-5-HT], the “Time-course pattern of ERK activation” value (5-HT2AR; 10μM, HEK293-h5-HT2A) is reported as “sustained ERK activation”.

`O=C(c1ccc(F)cc1)C1CCN(CCn2c(=O)[nH]c3ccccc3c2=O)CC1` [Ketanserin] was tested, and the “Fraction of initial ERK activation observed” value (5-HT2AR; 50 nM Ketanserin present, 5-HT2AR clone) was “about half” and the “Effect on agonist-induced ERK response” value [1] was “switched it from sustained to transient”.

From PMC2635340 (Neuropharmacology, 2008)
